Experimental data reported in ChEMBL document CHEMBL3526015, “Metabolism of the c-Fos/activator protein-1 inhibitor T-5224 by multiple human UDP-glucuronosyltransferase isoforms” (Drug Metab Dispos, 2011).

Key:
[1] = target: T1, UDP-glucuronosyltransferase 1A1 (Homo sapiens, UniProt P22309); experiment: Drug metabolism assessed as human UGT1A1-mediated T-5224 hydroxyl O-glucuronide formation at 5 to 50 uM after 60 mins in presence of UDP-glucuronic acid by HPLC method; format: ADME; conditions: recombinant enzyme, 1 h
T1 sequence (P22309 whole entry): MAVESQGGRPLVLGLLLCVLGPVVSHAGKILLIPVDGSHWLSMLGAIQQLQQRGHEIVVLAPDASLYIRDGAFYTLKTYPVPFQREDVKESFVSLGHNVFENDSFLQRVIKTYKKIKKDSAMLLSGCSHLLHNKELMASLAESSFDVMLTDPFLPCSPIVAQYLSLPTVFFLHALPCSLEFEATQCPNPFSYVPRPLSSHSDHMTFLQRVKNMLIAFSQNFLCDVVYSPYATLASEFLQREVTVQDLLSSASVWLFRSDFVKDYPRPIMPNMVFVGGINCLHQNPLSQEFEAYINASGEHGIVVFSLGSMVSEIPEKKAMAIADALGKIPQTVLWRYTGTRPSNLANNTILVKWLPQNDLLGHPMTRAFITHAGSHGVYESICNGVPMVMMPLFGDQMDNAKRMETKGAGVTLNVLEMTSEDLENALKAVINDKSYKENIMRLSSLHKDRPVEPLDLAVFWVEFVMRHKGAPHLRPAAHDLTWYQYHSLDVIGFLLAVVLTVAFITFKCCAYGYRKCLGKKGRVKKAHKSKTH

[2] = test system: Liver microsome; experiment: Drug metabolism in human liver microsomes assessed as T-5224 acyl O-glucuronide formation at 10 uM after 10 mins in presence of beta-estradiol by HPLC method; format: ADME
How it was run: (§1)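 Pooled human liver microsomes or recombinant UGT1A1 were incubated with 10 μM T-5224, 2 mM UDPGA and β-estradiol at 0–500 μM (2% DMSO), in Tris-HCl/MgCl2/alamethicin buffer. Incubation was 10 min (liver microsomes) or 60 min (UGT1A1) at 37°C. G2/G3 were read by HPLC at 290 nm, as mean ± SD, n = 3.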

[3] = test system: Liver microsome; experiment: Drug metabolism in human liver microsomes assessed as Vmax/Km ratio for T-5224 acyl O-glucuronide formation per mg protein after 10 to 60 mins by HPLC method; format: ADME
How it was run: (§2)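 Pooled liver (0.5 mg protein/mL) or intestinal (0.25 mg protein/mL) microsomes in 50 mM Tris-HCl pH 7.5, 8 mM MgCl2, alamethicin, 2% DMSO. T-5224 at 1–50 μM, 5 min preincubation at 37°C, started with 2 mM UDPGA. Incubated 10 min, or 20 min for intestinal microsomes at 1–5 μM. Acetonitrile stop, glucuronides by HPLC at 290 nm. Triplicates fitted to a substrate-inhibition model.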

[4] = target: T1, UDP-glucuronosyltransferase 1A1; experiment: Drug metabolism assessed as human UGT1A1-mediated T-5224 hydroxyl O-glucuronide formation at 10 uM […] in presence of beta-estradiol by HPLC method; format: ADME; conditions: recombinant enzyme; how it was run: as §1
[5] = target: T2, Cytochrome P450 2C8 (Homo sapiens, UniProt P10632); experiment: Drug metabolism assessed as human CYP2C8-mediated metabolite formation at 2 uM after 30 mins by HPLC method; format: ADME; conditions: recombinant enzyme, 0.5 h
T2 sequence (P10632 whole entry): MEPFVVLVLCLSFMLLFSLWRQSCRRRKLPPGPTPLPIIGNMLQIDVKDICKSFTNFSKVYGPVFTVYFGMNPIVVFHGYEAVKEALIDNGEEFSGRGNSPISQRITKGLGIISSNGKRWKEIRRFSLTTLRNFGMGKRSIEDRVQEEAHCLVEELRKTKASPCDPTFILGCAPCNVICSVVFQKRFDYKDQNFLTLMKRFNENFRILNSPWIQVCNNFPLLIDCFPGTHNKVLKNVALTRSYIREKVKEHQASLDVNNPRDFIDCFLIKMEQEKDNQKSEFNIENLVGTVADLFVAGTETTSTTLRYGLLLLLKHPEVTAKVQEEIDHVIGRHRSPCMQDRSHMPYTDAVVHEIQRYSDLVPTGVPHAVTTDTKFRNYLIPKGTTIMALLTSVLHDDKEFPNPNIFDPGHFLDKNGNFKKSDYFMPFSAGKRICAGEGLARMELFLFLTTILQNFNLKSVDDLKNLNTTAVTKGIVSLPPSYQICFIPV
How it was run: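 Each recombinant human P450 was used at 50 pmol/mL with an NADPH-generating system and 2 μM 14C-T-5224 (0.5% DMSO final). Buffer was 100 mM Tris-HCl pH 7.5, except 100 mM potassium phosphate pH 7.4 for CYP2A6 and CYP2C9*1. Incubation ran 30 min at 37°C and was stopped with acetonitrile/methanol. Radioactive metabolite peaks were detected by C18 HPLC.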

[6] = Drug metabolism in pooled human intestinal microsomes assessed as T-5224 acyl O-glucuronide formation at 10 uM after 10 mins by HPLC method; format: ADME, Intestine, Microsome
How it was run: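 T-5224 at 10 μM incubated for 10 min at 37°C with UDPGA (2 mM) in pooled liver (0.5 mg protein/mL) or intestinal (0.25 mg protein/mL) microsomes. Buffer was 50 mM Tris-HCl pH 7.5 with 8 mM MgCl2 and alamethicin, after 5 min preincubation. Stopped with acetonitrile; glucuronides quantified by HPLC at 290 nm.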

[7] = test system: Liver microsome; experiment: Drug metabolism in human liver microsomes assessed as T-5224 hydroxyl O-glucuronide formation per mg protein after 10 to 60 mins by HPLC method; format: ADME; how it was run: as §2
[8] = target: T3, UDP-glucuronosyltransferase 1A8 (Homo sapiens, UniProt Q9HAW9); experiment: Drug metabolism assessed as human UGT1A8-mediated T-5224 hydroxyl O-glucuronide formation at 5 to 50 uM after 60 mins in presence of UDP-glucuronic acid by HPLC method; format: ADME; conditions: recombinant enzyme, 1 h
T3 sequence (Q9HAW9 whole entry): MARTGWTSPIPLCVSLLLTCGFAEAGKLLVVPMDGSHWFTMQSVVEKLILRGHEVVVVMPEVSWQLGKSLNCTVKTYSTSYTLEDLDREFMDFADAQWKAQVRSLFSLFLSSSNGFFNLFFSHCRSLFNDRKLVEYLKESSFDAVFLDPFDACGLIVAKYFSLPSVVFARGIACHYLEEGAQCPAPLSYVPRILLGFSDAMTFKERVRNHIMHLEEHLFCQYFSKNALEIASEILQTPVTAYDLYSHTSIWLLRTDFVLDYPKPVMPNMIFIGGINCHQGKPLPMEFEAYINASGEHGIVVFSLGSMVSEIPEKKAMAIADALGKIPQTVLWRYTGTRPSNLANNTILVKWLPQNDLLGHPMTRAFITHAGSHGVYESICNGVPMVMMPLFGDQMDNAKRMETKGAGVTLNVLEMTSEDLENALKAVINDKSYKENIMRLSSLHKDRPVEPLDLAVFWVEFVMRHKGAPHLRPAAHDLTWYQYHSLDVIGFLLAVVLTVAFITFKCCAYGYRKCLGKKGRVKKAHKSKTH

Drug metabolism [1]: metabolite_detected
Drug metabolism [2]: metabolite_not_detected
Vmax/Km [3]: 44 µL/min
Drug metabolism [4]: metabolite_detected
Drug metabolism [5]: metabolite_not_detected
Drug metabolism [6]: metabolite_detected
Vmax [7]: 305 pmol/min
Drug metabolism [8]: metabolite_detected
SMILES: O=C(O)CCc1cc(C(=O)c2ccc(OC3CCCC3)cc2O)ccc1OCc1ccc2c(O)noc2c1
